Results on 1 sequence are retold here after publication PMC6218153 (Journal of Alzheimer's Disease Reports, 2018).

Where no end group is shown, it is not given here.

The nature of series [1]: Metabolic stability in mouse plasma. The class given is in vitro ADME. The method in brief:
(§1)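 Test compound (100 μM stock in methanol) added to 1 μM final in plasma or brain homogenate (1:3 brain:PBS, w/v) and incubated at room temperature. Sampled at 15 and 30 min and 1, 2 and 4 h; time-zero samples pre-quenched with methanol. Proteins were methanol-precipitated; supernatant evaporated, reconstituted in 0.1% formic acid and analysed by LC/MS/MS. Duplicates per time point; results expressed as % of time 0.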

The nature of series [2]: Metabolic stability in mouse brain homogenate. The class given is in vitro ADME. The gist of the method:
as §1

Series [3] in a line: Metabolic stability in human brain homogenate. The class given is in vitro ADME. The gist of the method: as §1
Series [4] is described as follows: Radiolabel distribution study of 3H-P8 after IV or IN delivery. The class given is in vivo. The conditions noted are these: rat. The method in brief: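 Adult male SD rats (n = 6/route) were anaesthetised with ketamine/xylazine/acepromazine. They received 0.5 mg test compound plus 60 μCi tritiated label in 60 μL over 18 min, either by IV infusion or by IN drops to alternating nares every 2 min while supine. Blood was drawn 10 and 20 min after dosing ended. At 30 min: cardiac puncture, saline perfusion, then tissue scintillation counting. Concentrations were derived from DPM, tissue weight and specific activity; values beyond 2 SD were excluded as outliers.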

What is called half-life is the time in which the quantity being followed falls by half. A higher half-life goes with slow loss. One may read the amount remaining as what is left of the initial amount, in per cent. Higher therefore signals less turnover. Consider DEEEDEEL [P8, DEEEDEEL], for which the half-life in series [1] was > 4 h; in series [3] (human brain homogenate, 1μM P8, room temperature), 2 h. In addition, the share remaining at 2 h, 1 μM in series [1] turned out to be 100%; in series [2], 49.2%; in series [3] (human, brain homogenate), 51.4%. For the same sequence, in series [4], the “improvement of brain targeting, IN compared to IV delivery” value is on record as “approximately 4 fold”.
